In brackets after ≈: the same amount, converted by molar mass. Activity calls are given as the source filed them. No cut-off for these calls is given here.
Key:
[1] = tested on: Pseudomonas aeruginosa; assay: Antimicrobial activity against Pseudomonas aeruginosa at 15 ug after 24 hrs by disk diffusion method; format: functional; settings: read-out: IZ
In short: (§1)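 Inoculum made in 0.85% saline against McFarland standard, swabbed evenly onto nutrient agar; sterile filter-paper discs set equidistant and loaded with equal volumes of drug at varying amounts; zone of inhibition measured after 24 h at 37 °C; ciprofloxacin reference.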

[2] = tested on: Klebsiella pneumoniae; assay: Antimicrobial activity against Klebsiella pneumoniae by broth microdilution assay; format: functional
In short: (§2)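 Broth microdilution per NCCLS 1997 in 96-well plate; final inoculum 10^5 cfu/mL; incubated 35.7 °C in air 18–20 h; MIC read as lowest concentration with no visible growth.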

[3] = tested on: Staphylococcus aureus; assay: Antimicrobial activity against Staphylococcus aureus at 10 ug after 24 hrs by disk diffusion method; format: functional; settings: read-out: IZ; in short: as §1
[4] = tested on: Escherichia coli; assay: Antimicrobial activity against Escherichia coli at 25 ug after 24 hrs by disk diffusion method; format: functional; settings: read-out: IZ; in short: as §1
[5] = tested on: Escherichia coli; assay: Antimicrobial activity against Escherichia coli by broth microdilution assay; format: functional; in short: as §2
[6] = tested on: Staphylococcus aureus; assay: Antimicrobial activity against Staphylococcus aureus at 25 ug after 24 hrs by disk diffusion method; format: functional; settings: read-out: IZ; in short: as §1
[7] = tested on: Klebsiella pneumoniae; assay: Antimicrobial activity against Klebsiella pneumoniae at 15 ug after 24 hrs by disk diffusion method; format: functional; settings: read-out: IZ; in short: as §1
[8] = tested on: Pseudomonas aeruginosa; assay: Antimicrobial activity against Pseudomonas aeruginosa by broth microdilution assay; format: functional; in short: as §2
[9] = tested on: Escherichia coli; assay: Antimicrobial activity against Escherichia coli at 15 ug after 24 hrs by disk diffusion method; format: functional; settings: read-out: IZ; in short: as §1
[10] = tested on: Bacillus subtilis; assay: Antimicrobial activity against Bacillus subtilis at 20 ug after 24 hrs by disk diffusion method; format: functional; settings: read-out: IZ; in short: as §1
[11] = tested on: Klebsiella pneumoniae; assay: Antimicrobial activity against Klebsiella pneumoniae at 10 ug after 24 hrs by disk diffusion method; format: functional; settings: read-out: IZ; in short: as §1
[12] = tested on: Pseudomonas aeruginosa; assay: Antimicrobial activity against Pseudomonas aeruginosa at 10 ug after 24 hrs by disk diffusion method; format: functional; settings: read-out: IZ; in short: as §1
[13] = tested on: Salmonella typhimurium; assay: Antimicrobial activity against Salmonella Typhimurium at 20 ug after 24 hrs by disk diffusion method; format: functional, Salmonella enterica subsp. enterica serovar Typhimurium; settings: Salmonella enterica, read-out: IZ; in short: as §1
[14] = tested on: Bacillus subtilis; assay: Antimicrobial activity against Bacillus subtilis by broth microdilution assay; format: functional; in short: as §2
[15] = tested on: Salmonella typhimurium; assay: Antimicrobial activity against Salmonella Typhimurium at 10 ug after 24 hrs by disk diffusion method; format: functional, Salmonella enterica subsp. enterica serovar Typhimurium; settings: Salmonella enterica, read-out: IZ; in short: as §1
[16] = tested on: Staphylococcus aureus; assay: Antimicrobial activity against Staphylococcus aureus at 15 ug after 24 hrs by disk diffusion method; format: functional; settings: read-out: IZ; in short: as §1
[17] = tested on: Staphylococcus aureus; assay: Antimicrobial activity against Staphylococcus aureus at 20 ug after 24 hrs by disk diffusion method; format: functional; settings: read-out: IZ; in short: as §1
[18] = tested on: Salmonella typhimurium; assay: Antimicrobial activity against Salmonella Typhimurium at 5 ug after 24 hrs by disk diffusion method; format: functional, Salmonella enterica subsp. enterica serovar Typhimurium; settings: Salmonella enterica, read-out: IZ; in short: as §1
[19] = tested on: Klebsiella pneumoniae; assay: Antimicrobial activity against Klebsiella pneumoniae at 25 ug after 24 hrs by disk diffusion method; format: functional; settings: read-out: IZ; in short: as §1
[20] = tested on: Pseudomonas aeruginosa; assay: Antimicrobial activity against Pseudomonas aeruginosa at 25 ug after 24 hrs by disk diffusion method; format: functional; settings: read-out: IZ; in short: as §1
[21] = tested on: Salmonella typhimurium; assay: Antimicrobial activity against Salmonella Typhimurium at 15 ug after 24 hrs by disk diffusion method; format: functional, Salmonella enterica subsp. enterica serovar Typhimurium; settings: Salmonella enterica, read-out: IZ; in short: as §1
[22] = tested on: Klebsiella pneumoniae; assay: Antimicrobial activity against Klebsiella pneumoniae at 20 ug after 24 hrs by disk diffusion method; format: functional; settings: read-out: IZ; in short: as §1
[23] = Inhibition of DNA gyrase assessed as conversion of relaxed pBR322 to supercoiled form
In short: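 Supercoiling in 15 µL reactions: gyrase assay buffer, 150 ng relaxed pBR322, 2–3 µL purified DNA gyrase, 3 h at 37 °C (E. coli); stopped with 50% glycerol/0.25% bromophenol blue; 1% agarose in 1× TBE pH 8.3, 90 V 3 h; ethidium bromide stain; supercoiled band brightness by densitometry. Ciprofloxacin comparator.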

[24] = tested on: Escherichia coli; assay: Antimicrobial activity against Escherichia coli at 10 ug after 24 hrs by disk diffusion method; format: functional; settings: read-out: IZ; in short: as §1
[25] = tested on: Salmonella typhi; assay: Antimicrobial activity against Salmonella typhi by broth microdilution assay; format: functional, Salmonella enterica subsp. enterica serovar Typhi; settings: Salmonella enterica
In short: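 Broth microdilution in 96-well plates following the NCCLS 1997 protocol. Final inoculum was 10^5 cfu/mL, with a control organism run alongside. Plates were incubated at 35.7 °C in air for 18–20 h. MIC is the lowest concentration with no visible growth.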

[26] = tested on: Salmonella typhimurium; assay: Antimicrobial activity against Salmonella Typhimurium at 25 ug after 24 hrs by disk diffusion method; format: functional, Salmonella enterica subsp. enterica serovar Typhimurium; settings: Salmonella enterica, read-out: IZ; in short: as §1
[27] = tested on: Pseudomonas aeruginosa; assay: Antimicrobial activity against Pseudomonas aeruginosa at 5 ug after 24 hrs by disk diffusion method; format: functional; settings: read-out: IZ; in short: as §1
[28] = tested on: Escherichia coli; assay: Antimicrobial activity against Escherichia coli at 5 ug after 24 hrs by disk diffusion method; format: functional; settings: read-out: IZ; in short: as §1
[29] = tested on: Klebsiella pneumoniae; assay: Antimicrobial activity against Klebsiella pneumoniae at 5 ug after 24 hrs by disk diffusion method; format: functional; settings: read-out: IZ; in short: as §1
[30] = tested on: Staphylococcus aureus; assay: Antimicrobial activity against Staphylococcus aureus by broth microdilution assay; format: functional; in short: as §2
[31] = Inhibition of DNA gyrase assessed as pBR322 DNA relaxation at 2.5 uM
In short: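 Gyrase (60 nM) was incubated with supercoiled pBR322 DNA (6 nM) and increasing compound concentrations (0, 0.1, 0.25, 0.5, 2.5) without ATP for 1 h at 37 °C. Relaxation of the supercoiled DNA was evaluated.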

[32] = tested on: Escherichia coli; assay: Antimicrobial activity against Escherichia coli at 20 ug after 24 hrs by disk diffusion method; format: functional; settings: read-out: IZ; in short: as §1
[33] = tested on: Bacillus subtilis; assay: Antimicrobial activity against Bacillus subtilis at 25 ug after 24 hrs by disk diffusion method; format: functional; settings: read-out: IZ; in short: as §1
[34] = tested on: Pseudomonas aeruginosa; assay: Antimicrobial activity against Pseudomonas aeruginosa at 20 ug after 24 hrs by disk diffusion method; format: functional; settings: read-out: IZ; in short: as §1
[35] = tested on: Staphylococcus aureus; assay: Antimicrobial activity against Staphylococcus aureus at 5 ug after 24 hrs by disk diffusion method; format: functional; settings: read-out: IZ; in short: as §1
[36] = tested on: Bacillus subtilis; assay: Antimicrobial activity against Bacillus subtilis at 15 ug after 24 hrs by disk diffusion method; format: functional; settings: read-out: IZ; in short: as §1
[37] = tested on: Bacillus subtilis; assay: Antimicrobial activity against Bacillus subtilis at 10 ug after 24 hrs by disk diffusion method; format: functional; settings: read-out: IZ; in short: as §1

`c1ccc(C2c3ccccc3N[C@H]3c4cccn4C[C@@H]23)cc1` (stereo partly drawn) showed a zone of inhibition at 15 µg/disc [1] of 17 mm, an MIC50 [2] of 2 µg/mL (≈ 6.98 µM) and an MIC90 [2] of 32 µg/mL (≈ 112 µM). The zone of inhibition at 10 µg/disc [3] was 12 mm, the zone of inhibition at 25 µg/disc [4] was 23 mm and the MIC50 [5] was 2 µg/mL (≈ 6.98 µM). For the same compound, the MIC90 [5] was 4 µg/mL (≈ 14 µM), the zone of inhibition at 25 µg/disc [6] was 17 mm and the zone of inhibition at 15 µg/disc [7] was 30 mm. It also gave an MIC50 [8] of 0.5 µg/mL (≈ 1.75 µM), an MIC90 [8] of 32 µg/mL (≈ 112 µM) and a zone of inhibition at 15 µg/disc [9] of 18 mm. The zone of inhibition at 20 µg/disc [10] was 7 mm, the zone of inhibition at 10 µg/disc [11] was 26 mm and the zone of inhibition at 10 µg/disc [12] was 16 mm. The zone of inhibition at 20 µg/disc [13] was 22 mm, the MIC50 [14] was 2.5 µg/mL (≈ 8.73 µM) and the MIC90 [14] was 5 µg/mL (≈ 17.5 µM). For the same compound, the zone of inhibition at 10 µg/disc [15] was 16 mm, the zone of inhibition at 15 µg/disc [16] was 13 mm and the zone of inhibition at 20 µg/disc [17] was 14 mm. For the same compound, the zone of inhibition at 5 µg/disc [18] was 10 mm, the zone of inhibition at 25 µg/disc [19] was 36 mm and the zone of inhibition at 25 µg/disc [20] was 24 mm. For the same compound, the zone of inhibition at 15 µg/disc [21] was 18 mm, the zone of inhibition at 20 µg/disc [22] was 34 mm and the Activity [23] was “Active”. It also gave a zone of inhibition at 10 µg/disc [24] of 16 mm, an MIC50 [25] of 1.64 µg/mL (≈ 5.73 µM) and an MIC90 [25] of 2.5 µg/mL (≈ 8.73 µM). It also gave a zone of inhibition at 25 µg/disc [26] of 24 mm, a zone of inhibition at 5 µg/disc [27] of 10 mm and a zone of inhibition at 5 µg/disc [28] of 10 mm. It also gave a zone of inhibition at 5 µg/disc [29] of 20 mm, an MIC50 [30] of 64 µg/mL (≈ 223 µM) and an MIC90 [30] of 128 µg/mL (≈ 447 µM). For the same compound, the Activity [31] was “Active”, the zone of inhibition at 20 µg/disc [32] was 20 mm and the zone of inhibition at 25 µg/disc [33] was 9 mm. For the same compound, the zone of inhibition at 20 µg/disc [34] was 22 mm, the zone of inhibition at 5 µg/disc [35] was 9 mm and the zone of inhibition at 15 µg/disc [36] was 6 mm. The zone of inhibition at 10 µg/disc [37] was 7 mm.

Reference: ChEMBL document CHEMBL1140876, “Synthesis and antibacterial property of quinolines with potent DNA gyrase activity” (2009)
